Reference: ChEMBL document CHEMBL1122522, “Conformationally restricted retinoids” (1984)

How the values were obtained:
[1] = test system: Cricetinae gen. sp.; assay: Molarity required to effect reversal of keratinization in 50% of cultures.; type: functional, Cricetulus griseus
[2] = test system: Cricetinae gen. sp.; assay: Activity of compound the was expressed as ratio of active hamster tracheal organ cultures(TOC) to the total cultures at 10e-9 M concentration; 5/19; type: functional, Cricetulus griseus, Trachea
Summary of the method: (§1)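 Tracheal organ cultures came from vitamin A-deficient hamsters. Each culture was scored for reversal of keratinization and reported as active cultures out of total cultures at each retinoid concentration tested (10⁻⁸ to 10⁻¹² M). The protocol followed earlier published methods.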

[3] = test system: Cricetinae gen. sp.; assay: Activity of compound the was expressed as ratio of active hamster tracheal organ cultures(TOC) to the total cultures at 10e-10 M concentration; 6/13; type: functional, Cricetulus griseus, Trachea; summary of the method: as §1
[4] = test system: Cricetinae gen. sp.; assay: Activity of compound the was expressed as ratio of active hamster tracheal organ cultures(TOC) to the total cultures at 10e-11 M concentration; 1/5; type: functional, Cricetulus griseus, Trachea; summary of the method: as §1
[5] = test system: Cricetinae gen. sp.; assay: Activity of compound the was expressed as ratio of active hamster tracheal organ cultures(TOC) to the total cultures at 10e-9 M concentration; 11/12; type: functional, Cricetulus griseus, Trachea; summary of the method: as §1
[6] = test system: Cricetinae gen. sp.; assay: Activity of compound the was expressed as ratio of active hamster tracheal organ cultures(TOC) to the total cultures at 10e-8 M concentration; 7/7; type: functional, Cricetulus griseus, Trachea; details: at 0.01 µM
[7] = test system: Cricetinae gen. sp.; assay: Activity of compound the was expressed as ratio of active hamster tracheal organ cultures(TOC) to the total cultures at 10e-10 M concentration; 3/14; type: functional, Cricetulus griseus, Trachea; summary of the method: as §1
[8] = test system: Cricetinae gen. sp.; assay: Activity of compound the was expressed as ratio of active hamster tracheal organ cultures(TOC) to the total cultures at 10e-8 M concentration; 8/8; type: functional, Cricetulus griseus, Trachea; summary of the method: as §1
[9] = test system: Cricetinae gen. sp.; assay: Activity of compound the was expressed as ratio of active hamster tracheal organ cultures(TOC) to the total cultures at 10e-9 M concentration; 8/14; type: functional, Cricetulus griseus, Trachea; summary of the method: as §1
[10] = target: T1, Ornithine decarboxylase (Mus musculus) (UniProt P00860); assay: Inhibition of the induction of ornithine decarboxylase in mouse epidermis by the tumor promoter 12-O-tetradecanoylphorbol-13-acetate (ODC) at dose 17 nmol * p<0.05
T1 sequence (whole entry): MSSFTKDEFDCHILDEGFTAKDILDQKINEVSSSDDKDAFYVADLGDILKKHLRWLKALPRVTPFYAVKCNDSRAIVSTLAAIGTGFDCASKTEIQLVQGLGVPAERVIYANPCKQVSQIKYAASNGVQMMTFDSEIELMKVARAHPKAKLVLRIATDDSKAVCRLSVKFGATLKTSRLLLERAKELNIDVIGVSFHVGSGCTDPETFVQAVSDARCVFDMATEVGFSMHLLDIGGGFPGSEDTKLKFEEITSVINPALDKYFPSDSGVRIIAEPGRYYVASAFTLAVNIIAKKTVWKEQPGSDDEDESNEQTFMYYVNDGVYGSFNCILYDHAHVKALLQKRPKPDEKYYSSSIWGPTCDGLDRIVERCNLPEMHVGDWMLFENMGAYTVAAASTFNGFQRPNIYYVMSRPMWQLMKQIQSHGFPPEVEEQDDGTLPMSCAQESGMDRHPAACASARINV

[11] = target: T1, Ornithine decarboxylase (Mus musculus); assay: Inhibition of the induction of ornithine decarboxylase in mouse epidermis by the tumor promoter 12-O-tetradecanoylphorbol-13-acetate (ODC) at dose 1.7 nmol * p<0.02

SMILES	ED50 [1]	Activity [2]	Activity [3]	Activity [4]	Activity [5]	Activity [6]	Activity [7]	Activity [8]	Activity [9]	inhibition [10]	inhibition [11]
CCOC(=O)/C=C(C)/C=C/C=C(C)/C=C/C1=CC2CCC1C2 (stereo not drawn)	>1e-09	26%									
CC1=C(/C=C/c2ccc3cc(C(=O)O)ccc3c2)C(C)(C)CCC1	1e-10		6%	1%	92%	7%					
C/C(=C\c1ccc(C(=O)O)cc1)c1ccc2c(c1)C1CCC2C1 (stereo not drawn)	6e-10						3%	8%	57%	69%	33%
